In ChEMBL document CHEMBL2380256, “Discovery of novel Jak2-Stat pathway inhibitors with extended residence time on target” (Bioorg Med Chem Lett, 2013):
Active and inactive are the calls of the source. No cut-off for these calls is given here.

Key:
Homo sapiens = species on record: Homo sapiens; experiment: Free drug level in human; format: ADME, organism-based; details: in vivo
[1] = Total plasma concentration in nude mouse allografted with mouse Ba/F3 cells expressing JAK2 TEL domain administered as po qd measured at 6 hrs; format: ADME, organism-based, BaF3
Method in brief: (§1)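 Female nude mice implanted intravenously with Ba/F3 TEL-JAK2 cells on day 0 and dosed orally on day 10. Total plasma drug concentration was measured at the stated times post-dose, averaged over n = 3 per dose and time point.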

[2] = Total plasma concentration in nude mouse allografted with mouse Ba/F3 cells expressing JAK2 TEL domain administered as po qd measured at 2 hrs; format: ADME, organism-based, BaF3; method in brief: as §1
[3] = Intrinsic clearance in rat liver microsomes; format: ADME, Microsome; details: read-out: CLH
Mus musculus [4] = experiment: In vivo inhibition of JAK2 TEL domain (unknown origin) transfected in mouse Ba/F3 cells allografted in nude mouse assessed as inhibition of STAT5 phosphorylation at 10 mg/kg, po qd at 2 hrs relative to vehicle-treated control; format: functional; details: BaF3, 2 h
Method in brief: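 Female nude mice implanted intravenously with Ba/F3 TEL-JAK2 cells on day 0 and given a single oral dose on day 10. pStat5 was measured at the stated times post-dose. % inhibition was scaled between vehicle and a control inhibitor as maximum and minimum, with n = 3 per dose and time point, reported as mean ±SD.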

[5] = Growth inhibition of mouse BA/F3 cells transfected with JAK3 TEL domain after 24 hrs by Alamar Blue assay; format: functional, cell-based; details: BaF3, 24 h, read-out: GI50
[6] = Growth inhibition of mouse BA/F3 cells transfected with JAK2 TEL domain after 24 hrs by Alamar Blue assay; format: functional; details: BaF3, 24 h
[7] = molecular target: T1, Tyrosine-protein kinase JAK3 (Homo sapiens, UniProt P52333); experiment: Inhibition of JAK3 (unknown origin) using biotinylated poly-EY peptide as substrate after 60 mins by HTRF assay
T1 sequence (P52333 whole entry): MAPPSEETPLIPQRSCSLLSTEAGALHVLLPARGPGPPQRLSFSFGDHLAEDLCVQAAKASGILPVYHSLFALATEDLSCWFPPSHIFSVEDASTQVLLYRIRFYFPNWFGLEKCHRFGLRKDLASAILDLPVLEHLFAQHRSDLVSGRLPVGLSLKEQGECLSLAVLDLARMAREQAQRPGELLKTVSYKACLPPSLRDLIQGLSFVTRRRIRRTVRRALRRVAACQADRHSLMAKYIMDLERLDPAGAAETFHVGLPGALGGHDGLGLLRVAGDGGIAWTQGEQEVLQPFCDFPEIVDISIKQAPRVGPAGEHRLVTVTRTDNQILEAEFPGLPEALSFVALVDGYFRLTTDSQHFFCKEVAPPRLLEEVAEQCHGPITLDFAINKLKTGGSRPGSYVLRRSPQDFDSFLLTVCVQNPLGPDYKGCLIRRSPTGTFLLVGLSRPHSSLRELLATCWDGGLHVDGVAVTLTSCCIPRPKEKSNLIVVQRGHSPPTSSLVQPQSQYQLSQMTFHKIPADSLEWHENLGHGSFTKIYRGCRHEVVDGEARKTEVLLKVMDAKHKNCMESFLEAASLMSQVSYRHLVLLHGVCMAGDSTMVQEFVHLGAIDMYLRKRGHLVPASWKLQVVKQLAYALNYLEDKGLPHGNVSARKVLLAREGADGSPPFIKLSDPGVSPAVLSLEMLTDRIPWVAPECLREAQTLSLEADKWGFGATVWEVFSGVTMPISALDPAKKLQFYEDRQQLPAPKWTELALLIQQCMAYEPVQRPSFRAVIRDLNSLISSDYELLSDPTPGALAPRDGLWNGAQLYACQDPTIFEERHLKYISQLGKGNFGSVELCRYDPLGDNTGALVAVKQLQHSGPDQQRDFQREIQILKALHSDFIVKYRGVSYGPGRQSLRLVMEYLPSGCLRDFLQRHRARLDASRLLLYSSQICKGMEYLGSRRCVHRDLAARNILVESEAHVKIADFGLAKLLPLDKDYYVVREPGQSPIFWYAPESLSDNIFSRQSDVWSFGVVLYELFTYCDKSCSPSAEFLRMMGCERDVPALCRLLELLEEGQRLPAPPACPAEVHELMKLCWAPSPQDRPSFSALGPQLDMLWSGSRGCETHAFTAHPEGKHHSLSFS

[8] = molecular target: Tyrosine-protein kinase JAK2 (Homo sapiens, UniProt O60674); experiment: Inhibition of JAK2 (unknown origin) using biotinylated TYK2 peptide as substrate after 60 mins
Chain of Tyrosine-protein kinase JAK2 (O60674 whole entry): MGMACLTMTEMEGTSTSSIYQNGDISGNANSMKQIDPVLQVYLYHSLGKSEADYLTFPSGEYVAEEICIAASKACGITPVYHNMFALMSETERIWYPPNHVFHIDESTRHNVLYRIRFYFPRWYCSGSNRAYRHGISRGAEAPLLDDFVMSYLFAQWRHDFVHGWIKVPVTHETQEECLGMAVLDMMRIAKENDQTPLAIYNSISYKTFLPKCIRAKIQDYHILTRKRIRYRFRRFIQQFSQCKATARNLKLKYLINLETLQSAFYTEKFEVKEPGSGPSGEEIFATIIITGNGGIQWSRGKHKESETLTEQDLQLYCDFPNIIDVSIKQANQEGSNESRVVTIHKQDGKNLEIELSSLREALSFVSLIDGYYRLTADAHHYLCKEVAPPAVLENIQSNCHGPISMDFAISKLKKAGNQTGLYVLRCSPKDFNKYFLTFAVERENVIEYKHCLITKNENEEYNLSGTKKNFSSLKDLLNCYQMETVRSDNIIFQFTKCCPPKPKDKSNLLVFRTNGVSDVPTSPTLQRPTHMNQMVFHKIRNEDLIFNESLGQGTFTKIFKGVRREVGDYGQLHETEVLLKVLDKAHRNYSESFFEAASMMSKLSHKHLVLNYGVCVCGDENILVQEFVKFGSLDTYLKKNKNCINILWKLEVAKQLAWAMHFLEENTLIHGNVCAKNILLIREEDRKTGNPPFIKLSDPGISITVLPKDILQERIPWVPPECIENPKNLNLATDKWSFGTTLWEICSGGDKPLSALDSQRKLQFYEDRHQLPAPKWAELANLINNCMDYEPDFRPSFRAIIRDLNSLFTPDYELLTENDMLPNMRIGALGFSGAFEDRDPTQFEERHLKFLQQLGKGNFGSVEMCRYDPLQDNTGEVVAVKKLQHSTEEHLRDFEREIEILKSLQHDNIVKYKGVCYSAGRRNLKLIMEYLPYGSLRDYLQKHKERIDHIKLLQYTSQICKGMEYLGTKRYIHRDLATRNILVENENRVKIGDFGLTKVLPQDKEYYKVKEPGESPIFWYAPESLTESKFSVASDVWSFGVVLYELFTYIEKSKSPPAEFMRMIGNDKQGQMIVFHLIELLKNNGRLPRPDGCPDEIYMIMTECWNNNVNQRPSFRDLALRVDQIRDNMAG

Mus musculus [9] = species on record: Mus musculus; details: BaF3, 10 mg/kg

Drug uptake(free) (Homo sapiens): 3%
concentration at 6 h [1]: 185 ng/mL
concentration at 2 h [2]: 463 ng/mL
microsomal CLint [3]: 82 µL/min/mg
IC50 [7]: 16400 nM
IC50 [8]: 20 nM
Structure (SMILES): Cc1cnc(Nc2nc(N[C@@H](C)c3ncc(F)cn3)c(F)c(N3CCOCC3)n2)s1
inhibition in vivo at 10 mg/kg (Mus musculus [4]): 50%
GI50 [5]: 2700 nM
GI50 [6]: 30 nM
inhibition (Mus musculus [9]): inactive
